From ChEMBL document CHEMBL5252671, “Design, synthesis and evaluation of the anti-breast cancer activity of 1,3-oxazolo[4,5-d]pyrimidine and 1,3-oxazolo[5,4-d]pyrimidine derivatives” (2023)
Calls of active or inactive are those of the source. The rule behind the calls is not given here.

Key:
Type in all cases: functional
MDA-MB-231 [1] = experiment: Antiproliferative activity against human wild type MDA-MB-231 cells assessed as inhibition of cell growth at 3 uM measured at 48 hrs by trypan blue staining based MTT assay
In short: (§1)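 MDA cell lines were treated with 5-iodotubercidin (1 μM or 3 μM) or with test compound (10 μM or 30 μM). Drugs were dissolved in 0.225% DMSO, which also served as vehicle control. Proliferation was measured by Trypan Blue cell counting every 24 h for several consecutive days after seeding. MTT viability compared wild-type and mutant cells.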

MDA-MB-231 [2] = experiment: Antiproliferative activity against human ADK-L knockdown MDA-MB-231 cells assessed as inhibition of cell growth at 1 to 3 uM measured at 24 hrs by trypan blue staining based MTT assay; details: dose 1-3 µM; in short: as §1
MCF7 [3] = experiment: Antiproliferative activity against human MCF7 cells assessed as inhibition of cell growth at 1 X 10^-5 M measured for 48 hrs by sulforhodamine B assay relative to control; details: MCF7, 48 h, dose 1 10^-5M
In short: (§2)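 NCI one-dose screen. Cells were seeded at 5000-40000/well in RPMI 1640 with 5% FBS and 2 mM L-glutamine and preincubated 24 h at 37 °C in 5% CO2. Compound was added at 10⁻⁵ M for 48 h. Cells were then fixed with 10% TCA, stained with sulforhodamine B, washed with 1% acetic acid, solubilized in 10 mM Tris and read as OD at 510 nm.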

MDA-MB-231 [4] = experiment: Antiproliferative activity against human MDA-MB-231 cells assessed as inhibition of cell growth at 1 X 10^-5 M measured for 48 hrs by sulforhodamine B assay relative to control; details: MDA-MB-231, 48 h, dose 1 10^-5M; in short: as §2
Hs-578T [5] = experiment: Antiproliferative activity against human Hs-578T cells assessed as inhibition of cell growth at 1 X 10^-5 M measured for 48 hrs by sulforhodamine B assay relative to control; details: dose 1 10^-5M; in short: as §2
BT-549 [6] = experiment: Antiproliferative activity against human BT-549 cells assessed as inhibition of cell growth at 1 X 10^-5 M measured for 48 hrs by sulforhodamine B assay relative to control; details: BT-549, 48 h, dose 1 10^-5M; in short: as §2
T47D [7] = experiment: Antiproliferative activity against human T47D cells assessed as inhibition of cell growth at 1 X 10^-5 M measured for 48 hrs by sulforhodamine B assay relative to control; details: dose 1 10^-5M; in short: as §2
MDA-MB-468 [8] = experiment: Antiproliferative activity against human MDA-MB-468 cells assessed as inhibition of cell growth at 1 X 10^-5 M measured for 48 hrs by sulforhodamine B assay relative to control; details: MDA-MB-468, 48 h, dose 1 10^-5M; in short: as §2
MCF7 [9] = experiment: Anticancer activity against human MCF7 cells measured at 48 hrs
In short: (§3)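 NCI DTP five-dose screen on the breast subpanel: compound at 0.01, 0.1, 1, 10 and 100 μM for 48 h. Cell density read by sulforhodamine B (protein content). GI50, TGI and LC50 were derived from the T, T0 and C optical densities using the NCI formulas.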

MDA-MB-231 [10] = experiment: Anticancer activity against human MDA-MB-231 cells measured at 48 hrs; in short: as §3
Hs-578T [11] = experiment: Anticancer activity against human Hs-578T cells measured at 48 hrs; in short: as §3
BT-549 [12] = experiment: Anticancer activity against human BT-549 cells measured at 48 hrs; in short: as §3
T47D [13] = experiment: Anticancer activity against human T47D cells measured at 48 hrs; details: for CC50: read-out: LC50 (the source's name); in short: as §3
MDA-MB-468 [14] = experiment: Anticancer activity against human MDA-MB-468 cells measured at 48 hrs; in short: as §3
MDA-MB-231 [15] = experiment: Antiproliferative activity against human wild type MDA-MB-231 cells assessed as inhibition of cell growth at 10 to 30 uM measured for 24 hrs by trypan blue staining based MTT assay; details: dose 10-30 µM; in short: as §1
MDA-MB-231 [16] = experiment: Antiproliferative activity against human wild type MDA-MB-231 cells assessed as inhibition of cell growth at 10 to 30 uM measured for 24 hrs in presence of 5-Iodotubercidin by trypan blue staining based MTT assay; details: dose 10-30 µM; in short: as §1
MDA-MB-231 [17] = experiment: Antiproliferative activity against human wild type MDA-MB-231 cells assessed as inhibition of cell growth at 10 uM measured at 24 to 96 hrs by trypan blue staining based MTT assay; details: time 24-96 hrs; in short: as §1
MDA-MB-231 [18] = experiment: Antiproliferative activity against human wild type MDA-MB-231 cells assessed as inhibition of cell growth at 3 uM measured at 24 hrs by trypan blue staining based MTT assay; in short: as §1
MDA-MB-231 [19] = experiment: Antiproliferative activity against human wild type MDA-MB-231 cells assessed as inhibition of cell growth at 3 uM measured at 24 hrs in presence of 5-Iodotubercidin by trypan blue staining based MTT assay; in short: as §1
MDA-MB-231 [20] = experiment: Antiproliferative activity against human wild type MDA-MB-231 cells assessed as inhibition of cell growth at 3 uM measured at 96 hrs by trypan blue staining based MTT assay; in short: as §1
MDA-MB-231 [21] = experiment: Antiproliferative activity against human ADK-L knockdown MDA-MB-231 cells assessed as inhibition of cell growth at 1 to 3 uM measured at 24 hrs in presence of 5-iodotubercidin by trypan blue staining based MTT assay; details: dose 1-3 µM; in short: as §1

Row | SMILES | inhibition at 10 µM (MCF7 [3]) [%] | inhibition at 10 µM (MDA-MB-231 [4]) [%] | inhibition at 10 µM (Hs-578T [5]) [%] | inhibition at 10 µM (BT-549 [6]) [%] | inhibition at 10 µM (T47D [7]) [%] | inhibition at 10 µM (MDA-MB-468 [8]) [%] | GI50 (MCF7 [9]) [µM] | LC50 (concentration giving 50% net cell kill) (MCF7 [9]) [µM] | TGI (MCF7 [9]) [µM] | GI50 (MDA-MB-231 [10]) [µM] | LC50 (concentration killing 50% of starting cells) (MDA-MB-231 [10]) [µM] | TGI (MDA-MB-231 [10]) [µM] | GI50 (Hs-578T [11]) [µM] | TGI (Hs-578T [11]) [µM] | GI50 (BT-549 [12]) [µM] | TGI (BT-549 [12]) [µM] | GI50 (T47D [13]) [µM] | TGI (T47D [13]) [µM] | CC50 (T47D [13]) [µM] | GI50 (MDA-MB-468 [14]) [µM] | also measured
1 | Nc1ncnc2c1c(I)cn2[C@@H]1O[C@H](CO)[C@@H](O)[C@H]1O | – | – | – | – | – | – | – | – | – | – | – | – | – | – | – | – | – | – | – | – | Activity (MDA-MB-231 [1]): Active; Activity (MDA-MB-231 [2]): Active
2 | Cc1ccc(-c2nc3nc(-c4ccccc4)nc(N4CCNCC4)c3o2)cc1 | 166 | 179 | 151 | 172 | 168 | 187 | 0.33 | 5.74 | 1.45 | 0.26 | 2.61 | 0.67 | 2.02 | 4.22 | 1.72 | 3.2 | 0.35 | 1.51 | 6.33 | 0.29 | LC50 (concentration giving 50% net cell kill) (BT-549 [12]): 5.99 µM; LC50 (concentration giving 50% net cell kill) (MDA-MB-468 [14]): 4.84 µM; TGI (MDA-MB-468 [14]): 1.18 µM
3 | Cc1ccc(-c2nc(N3CCCNCC3)c3oc(-c4ccccc4)nc3n2)cc1 | 175 | 192 | 130 | 19 | 167 | 176 | 1.59 | 7.45 | 3.44 | 1.77 | 6.06 | 3.27 | 1.94 | 4.22 | 1.62 | 3.14 | 2.02 | 4 | 7.94 | 1.55 | LC50 (50% lethal concentration) (Hs-578T [11]): 9.21 µM; LC50 (concentration giving 50% net cell kill) (MDA-MB-468 [14]): 6.75 µM; TGI (MDA-MB-468 [14]): 3.24 µM
4 | Cc1ccc(-c2nc3nc(-c4ccc(F)cc4)nc(N4CCNCC4)c3o2)cc1 | 174 | 129 | 106 | 1 | 127 | 46 | 1.66 | 7.4 | 3.51 | 1.86 | 7.09 | 3.63 | 2.06 | 5.12 | 13.6 | 30.1 | 2.3 | 6.92 | > 100 | 1.74 | LC50 (50% lethal concentration) (Hs-578T [11]): 37 µM; LC50 (concentration giving 50% net cell kill) (BT-549 [12]): 66.8 µM; LC50 (concentration giving 50% net cell kill) (MDA-MB-468 [14]): 6.56 µM; TGI (MDA-MB-468 [14]): 3.38 µM
5 | c1ccc(-c2nc(N3CCNCC3)c3oc(-c4ccccc4)nc3n2)cc1 | 162 | 187 | 161 | 106 | 142 | 174 | 1.48 | 7.4 | 3.31 | 1.76 | 6.1 | 3.28 | 1.88 | 4.07 | 1.77 | 3.41 | 2.1 | 4.95 | > 100 | 1.73 | LC50 (50% lethal concentration) (Hs-578T [11]): 8.8 µM; TGI (MDA-MB-468 [14]): 3.42 µM; Activity (MDA-MB-231 [15]): Active; Activity (MDA-MB-231 [16]): Active; Activity (MDA-MB-231 [17]): Active; Activity (MDA-MB-231 [18]): Active; Activity (MDA-MB-231 [19]): Active; Activity (MDA-MB-231 [20]): inactive; Activity (MDA-MB-231 [21]): Active
6 | c1ccc(-c2nc(N3CCCNCC3)c3oc(-c4ccccc4)nc3n2)cc1 | 132 | 180 | 131 | 126 | 123 | 171 | 1.41 | 5.69 | 2.83 | 1.56 | 5.65 | 2.97 | 1.86 | 4.13 | 1.73 | 3.18 | 1.69 | 3.48 | 7.15 | 1.48 | LC50 (50% lethal concentration) (Hs-578T [11]): 9.16 µM; LC50 (concentration giving 50% net cell kill) (BT-549 [12]): 5.86 µM; LC50 (concentration giving 50% net cell kill) (MDA-MB-468 [14]): 5.54 µM; TGI (MDA-MB-468 [14]): 2.87 µM
7 | Cc1ccc(-c2nc3nc(-c4ccc(Cl)cc4)nc(N4CCCNCC4)c3o2)cc1 | 179 | 176 | 151 | 1 | 136 | 154 | 1.7 | 6.75 | 3.39 | 1.87 | 6.21 | 3.37 | 1.93 | 4.17 | 1.9 | 3.61 | 1.94 | 4.14 | 8.84 | 1.78 | LC50 (50% lethal concentration) (Hs-578T [11]): 9.02 µM; LC50 (concentration giving 50% net cell kill) (BT-549 [12]): 6.86 µM; LC50 (concentration giving 50% net cell kill) (MDA-MB-468 [14]): 6.59 µM; TGI (MDA-MB-468 [14]): 3.42 µM
